The values below come from ChEMBL document CHEMBL1132716, “Agonist selectivity of mGluR1 and mGluR2 metabotropic receptors: a different environment but similar recognition of an extended glutamate conformation” (J Med Chem, 1999).

For assay [1], the target named is Metabotropic glutamate receptor 1 (Rattus norvegicus) (UniProt P23385). Description: Ratio between EC50 of compound and glutamate measured against metabotropic glutamate receptor 1. The class given is functional. The method, boiled down:
(§1)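 mGluR1a (rat, transient in LLC-PK1 or HEK 293 cells) inositol phosphate formation; EC50 from Hill fits of at least eight-point curves over 3 log units, expressed as ratio of compound EC50 to glutamate EC50 measured in the same assay.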

Assay [2] addresses Metabotropic glutamate receptor 2 (Rattus norvegicus) (UniProt P31421). Kind of assay: Ratio between EC50 of compound and glutamate measured against Metabotropic glutamate receptor 2. The format is functional. The essentials: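 mGluR2 (rat, transient in HEK 293 cells with co-expressed Gqi9 chimera) inositol phosphate formation; EC50 from Hill fits of at least eight concentrations over 3 orders of magnitude, reported as ratio to the glutamate EC50 determined under the same conditions.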

For assay [3], the target named is Metabotropic glutamate receptor 2 (Rattus norvegicus, UniProt P31421). Kind of assay: Inhibitory activity against Metabotropic glutamate receptor 2 in the rat HEK 293 cells. The class given is cell-based, HEK293. The method, boiled down: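 Rat mGluR2 transiently expressed in HEK 293 cells, cotransfected with chimeric G-protein Gqi9 so the receptor couples to PLC; activity read as agonist-induced inositol phosphate formation. At least eight concentrations over 3 orders of magnitude gave full dose-response curves, Hill-equation fit giving maximal effect, EC50 (or IC50) and Hill coefficient.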

The target in assay [4] is T1, Metabotropic glutamate receptor 1 (Rattus norvegicus, UniProt P23385). Kind of assay: Inhibitory activity against Metabotropic glutamate receptor 1 in the rat LLC-PK1/HEK 293 cells. The class given is cell-based, HEK293. The essentials: (§2)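 Rat mGluR1a transiently expressed in LLC-PK1 or HEK 293 cells; receptor activity read as agonist-induced inositol phosphate formation. At least eight agonist concentrations spanning 3 orders of magnitude gave full dose-response curves, fitted to a Hill equation for maximal effect, EC50 (or IC50) and Hill coefficient.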

The target in assay [5] is Metabotropic glutamate receptor 1 (Rattus norvegicus) (UniProt P23385). Description: Ratio between the measured EC50 and the glutamate EC50 measured against Metabotropic glutamate receptor 1; No effect. The class given is functional. The essentials:
as §1

The target in assay [6] is T1, Metabotropic glutamate receptor 1. Description: Inhibitory activity against Metabotropic glutamate receptor 1 in the rat LLC-PK1/HEK 293 cells.; No effect. The class given is cell-based. To be noted: hek293. The essentials: as §2
Assay [7] has as its target Metabotropic glutamate receptor 2 (Homo sapiens, UniProt Q14416). Kind of assay: Inhibitory activity against human Metabotropic glutamate receptor 2.
The target in assay [8] is T1, Metabotropic glutamate receptor 1. Description: Inhibitory activity against Metabotropic glutamate receptor 1 in the rat LLC-PK1/HEK 293 cells. The class given is cell-based, HEK293. The essentials: as §2

Each structure is given as a SMILES string. The source made the active and inactive calls. No cut-off for these calls is given here.

T1 sequence (P23385 whole entry): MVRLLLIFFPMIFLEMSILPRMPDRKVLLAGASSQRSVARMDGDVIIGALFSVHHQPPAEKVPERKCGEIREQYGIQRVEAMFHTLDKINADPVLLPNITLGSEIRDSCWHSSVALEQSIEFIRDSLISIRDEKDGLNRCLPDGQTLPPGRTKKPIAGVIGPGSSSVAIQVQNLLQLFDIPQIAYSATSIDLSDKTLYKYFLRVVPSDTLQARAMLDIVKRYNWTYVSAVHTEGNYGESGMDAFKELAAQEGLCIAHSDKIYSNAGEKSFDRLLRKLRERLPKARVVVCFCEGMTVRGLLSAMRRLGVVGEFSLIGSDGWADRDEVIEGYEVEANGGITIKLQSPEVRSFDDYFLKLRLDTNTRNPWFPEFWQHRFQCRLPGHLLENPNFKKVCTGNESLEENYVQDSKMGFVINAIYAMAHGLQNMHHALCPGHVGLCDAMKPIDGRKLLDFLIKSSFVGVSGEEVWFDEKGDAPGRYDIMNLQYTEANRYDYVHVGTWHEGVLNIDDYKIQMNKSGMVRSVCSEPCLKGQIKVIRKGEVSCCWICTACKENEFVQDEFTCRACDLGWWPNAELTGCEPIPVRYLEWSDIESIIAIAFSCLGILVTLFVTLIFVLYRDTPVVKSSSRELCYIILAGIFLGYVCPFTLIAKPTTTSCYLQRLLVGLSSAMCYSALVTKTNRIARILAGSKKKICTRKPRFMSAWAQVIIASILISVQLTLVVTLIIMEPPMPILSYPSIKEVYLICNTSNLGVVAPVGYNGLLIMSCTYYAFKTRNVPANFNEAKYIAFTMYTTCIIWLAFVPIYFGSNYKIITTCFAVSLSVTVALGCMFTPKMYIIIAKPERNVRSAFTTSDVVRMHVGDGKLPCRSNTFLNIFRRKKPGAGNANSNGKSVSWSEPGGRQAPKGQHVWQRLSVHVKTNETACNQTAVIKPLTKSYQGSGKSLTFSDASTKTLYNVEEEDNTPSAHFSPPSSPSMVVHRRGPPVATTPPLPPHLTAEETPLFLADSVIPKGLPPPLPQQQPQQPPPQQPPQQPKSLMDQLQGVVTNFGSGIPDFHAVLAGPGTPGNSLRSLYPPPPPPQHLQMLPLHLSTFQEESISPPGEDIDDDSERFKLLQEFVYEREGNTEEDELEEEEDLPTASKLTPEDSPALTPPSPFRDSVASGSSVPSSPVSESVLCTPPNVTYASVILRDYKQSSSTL
Sequence of Metabotropic glutamate receptor 1 (Rattus norvegicus) (P23385 19-1199 limits assumed): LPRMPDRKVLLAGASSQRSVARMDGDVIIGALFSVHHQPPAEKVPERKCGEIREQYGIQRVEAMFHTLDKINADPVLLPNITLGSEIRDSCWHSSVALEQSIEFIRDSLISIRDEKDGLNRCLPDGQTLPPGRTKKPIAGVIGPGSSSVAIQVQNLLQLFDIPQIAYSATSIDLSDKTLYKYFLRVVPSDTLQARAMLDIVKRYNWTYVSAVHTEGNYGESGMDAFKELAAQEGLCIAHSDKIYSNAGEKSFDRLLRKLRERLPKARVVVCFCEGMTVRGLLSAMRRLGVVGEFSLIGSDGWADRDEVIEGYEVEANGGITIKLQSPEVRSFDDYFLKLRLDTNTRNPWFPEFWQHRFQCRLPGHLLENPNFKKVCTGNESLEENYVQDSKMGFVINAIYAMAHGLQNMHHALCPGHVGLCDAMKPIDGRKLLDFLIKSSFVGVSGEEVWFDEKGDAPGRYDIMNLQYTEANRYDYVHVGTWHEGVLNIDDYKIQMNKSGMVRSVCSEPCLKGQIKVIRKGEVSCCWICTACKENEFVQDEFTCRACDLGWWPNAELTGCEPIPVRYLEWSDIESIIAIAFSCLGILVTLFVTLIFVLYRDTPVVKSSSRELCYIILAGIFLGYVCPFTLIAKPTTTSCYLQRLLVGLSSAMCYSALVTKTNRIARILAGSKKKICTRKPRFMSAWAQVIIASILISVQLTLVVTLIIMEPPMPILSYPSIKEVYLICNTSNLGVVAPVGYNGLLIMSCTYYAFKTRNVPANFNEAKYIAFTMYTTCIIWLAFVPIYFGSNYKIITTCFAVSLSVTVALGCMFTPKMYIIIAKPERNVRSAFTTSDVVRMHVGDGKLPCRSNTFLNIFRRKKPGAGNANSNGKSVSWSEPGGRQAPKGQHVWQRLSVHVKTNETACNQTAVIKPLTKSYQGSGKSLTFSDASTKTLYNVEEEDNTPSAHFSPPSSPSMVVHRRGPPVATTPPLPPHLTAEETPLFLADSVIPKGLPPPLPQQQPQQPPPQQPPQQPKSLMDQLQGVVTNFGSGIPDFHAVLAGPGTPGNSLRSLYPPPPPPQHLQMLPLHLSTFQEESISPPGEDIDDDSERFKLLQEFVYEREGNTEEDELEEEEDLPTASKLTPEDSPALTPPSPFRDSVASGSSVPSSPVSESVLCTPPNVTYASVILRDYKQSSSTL
Sequence of Metabotropic glutamate receptor 2 (Rattus norvegicus) (P31421 19-872 limits assumed): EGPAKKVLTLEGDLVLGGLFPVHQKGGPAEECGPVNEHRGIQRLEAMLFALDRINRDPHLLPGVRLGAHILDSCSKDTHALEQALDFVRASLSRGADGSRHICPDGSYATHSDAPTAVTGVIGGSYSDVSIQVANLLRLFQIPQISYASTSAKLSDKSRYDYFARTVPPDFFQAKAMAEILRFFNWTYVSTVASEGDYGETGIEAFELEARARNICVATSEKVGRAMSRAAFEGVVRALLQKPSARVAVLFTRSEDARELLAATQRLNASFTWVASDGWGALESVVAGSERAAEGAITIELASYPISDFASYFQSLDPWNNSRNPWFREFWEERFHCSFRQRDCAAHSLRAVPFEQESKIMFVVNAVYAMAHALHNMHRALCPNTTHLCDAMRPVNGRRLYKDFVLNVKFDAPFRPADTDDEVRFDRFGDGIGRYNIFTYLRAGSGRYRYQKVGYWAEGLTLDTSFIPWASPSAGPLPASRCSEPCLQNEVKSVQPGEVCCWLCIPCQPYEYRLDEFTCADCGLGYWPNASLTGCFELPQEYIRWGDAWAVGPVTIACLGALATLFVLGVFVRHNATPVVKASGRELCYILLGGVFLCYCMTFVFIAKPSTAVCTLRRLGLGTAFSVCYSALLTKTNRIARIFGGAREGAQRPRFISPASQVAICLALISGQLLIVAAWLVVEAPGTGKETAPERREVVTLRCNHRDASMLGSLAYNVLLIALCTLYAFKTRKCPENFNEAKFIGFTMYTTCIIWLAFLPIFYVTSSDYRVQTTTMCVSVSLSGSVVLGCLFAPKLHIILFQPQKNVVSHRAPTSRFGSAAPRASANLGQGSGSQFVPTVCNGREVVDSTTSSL
Sequence of Metabotropic glutamate receptor 2 (Rattus norvegicus, UniProt P31421) (P31421 whole entry): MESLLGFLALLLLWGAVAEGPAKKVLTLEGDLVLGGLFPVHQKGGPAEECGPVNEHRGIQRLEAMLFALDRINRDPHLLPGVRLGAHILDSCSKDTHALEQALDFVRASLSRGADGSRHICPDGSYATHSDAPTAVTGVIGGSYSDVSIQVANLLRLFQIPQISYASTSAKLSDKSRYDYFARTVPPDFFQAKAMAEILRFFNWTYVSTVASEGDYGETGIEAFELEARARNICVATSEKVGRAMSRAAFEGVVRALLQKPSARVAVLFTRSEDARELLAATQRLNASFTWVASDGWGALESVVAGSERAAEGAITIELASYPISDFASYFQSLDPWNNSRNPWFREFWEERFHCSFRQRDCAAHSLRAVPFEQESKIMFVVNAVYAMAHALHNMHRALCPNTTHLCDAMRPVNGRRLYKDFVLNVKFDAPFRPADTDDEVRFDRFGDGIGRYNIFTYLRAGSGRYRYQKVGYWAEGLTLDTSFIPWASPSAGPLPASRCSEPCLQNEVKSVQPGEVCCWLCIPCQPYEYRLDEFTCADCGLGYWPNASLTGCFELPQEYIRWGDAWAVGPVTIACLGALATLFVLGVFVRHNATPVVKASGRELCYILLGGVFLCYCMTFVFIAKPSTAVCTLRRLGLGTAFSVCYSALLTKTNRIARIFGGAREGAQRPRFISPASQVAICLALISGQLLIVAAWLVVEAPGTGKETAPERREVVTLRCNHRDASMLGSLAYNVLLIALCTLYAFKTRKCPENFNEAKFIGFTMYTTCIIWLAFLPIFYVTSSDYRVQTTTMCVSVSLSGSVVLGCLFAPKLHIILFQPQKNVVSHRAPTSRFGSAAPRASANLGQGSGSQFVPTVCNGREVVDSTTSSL
Sequence of Metabotropic glutamate receptor 2 (Homo sapiens, UniProt Q14416) (Q14416 whole entry): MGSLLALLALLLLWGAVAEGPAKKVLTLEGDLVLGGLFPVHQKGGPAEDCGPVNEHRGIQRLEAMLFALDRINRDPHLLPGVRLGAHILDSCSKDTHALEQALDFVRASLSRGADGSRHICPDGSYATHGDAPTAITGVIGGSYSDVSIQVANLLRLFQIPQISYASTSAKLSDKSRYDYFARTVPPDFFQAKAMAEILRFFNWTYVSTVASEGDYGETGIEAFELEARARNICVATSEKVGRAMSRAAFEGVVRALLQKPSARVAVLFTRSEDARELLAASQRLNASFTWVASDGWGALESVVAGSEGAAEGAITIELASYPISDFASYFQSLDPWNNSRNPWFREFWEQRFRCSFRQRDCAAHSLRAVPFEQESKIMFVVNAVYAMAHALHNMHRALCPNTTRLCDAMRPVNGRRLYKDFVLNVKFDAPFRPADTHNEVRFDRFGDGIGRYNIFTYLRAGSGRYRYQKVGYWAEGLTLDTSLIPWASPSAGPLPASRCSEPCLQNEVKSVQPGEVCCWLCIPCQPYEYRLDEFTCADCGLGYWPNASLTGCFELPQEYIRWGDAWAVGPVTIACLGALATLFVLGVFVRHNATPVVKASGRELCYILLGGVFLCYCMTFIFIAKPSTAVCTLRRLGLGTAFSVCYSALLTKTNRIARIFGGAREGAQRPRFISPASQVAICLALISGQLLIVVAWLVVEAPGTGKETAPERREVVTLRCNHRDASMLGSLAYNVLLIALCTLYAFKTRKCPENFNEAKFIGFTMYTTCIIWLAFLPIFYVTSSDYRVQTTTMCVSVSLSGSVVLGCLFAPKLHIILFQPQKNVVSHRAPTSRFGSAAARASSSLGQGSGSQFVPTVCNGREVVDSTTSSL

Regarding `NC1(C(=O)O)C2CCC1C(C(=O)O)C2` (stereo unspecified), the EC50 ratio in assay [1] and in assay [2] was over 80 in each case. For the same compound, the IC50 in assay [3] and in assay [4] was over 1000 µM each time.
`CC(CC(N)C(=O)O)C(=O)O` (racemic): the EC50 ratio in assay [1] amounted to 0.65; in assay [2], 0.53.
In the case of `N[C@H](C(=O)O)[C@@H]1C[C@H]1C(=O)O`, in assay [1], the EC50 ratio came to 20.
On to `C[C@@](N)(C(=O)O)[C@H]1C[C@@H]1C(=O)O`, for which, in assay [3], the IC50 was found to be 77 µM. Besides, the EC50 ratio entry in assay [5] is “inactive”.
Turning to `N[C@@H](C[C@H](CC(c1ccccc1)c1ccccc1)C(=O)O)C(=O)O`, the IC50 result in assay [6] was “Not Active”; in assay [7], 3 µM.
For `C[C@@H](C[C@H](N)C(=O)O)C(=O)O`, the EC50 ratio in assay [1] was found to be 0.5; in assay [2] it was 0.3.
In the case of `NC1(C(=O)O)CC2CCC1C2C(=O)O` (stereo in doubt; 8) [listing 1 of 2 here], the EC50 ratio in assay [2] was over 80.
Turning to `C[C@H](C[C@@H](N)C(=O)O)C(=O)O`, the EC50 ratio amounted to 4.9 in assay [1] and 1.1 in assay [2].
Turning to `N[C@]1(C(=O)O)CC[C@H](C(=O)O)C1`, the EC50 ratio in assay [1] and in assay [2] was 10 throughout.
Consider `C[C@H](CC(=O)O)[C@H](N)C(=O)O`, for which the values for the EC50 ratio in assay [1] and in assay [2] were 23 and 12, respectively.
For the compound `N[C@@H](C[C@H](CCCC(c1ccccc1)c1ccccc1)C(=O)O)C(=O)O`, the IC50 result is “Not Active” in assay [6] and 0.4 µM in assay [7].
As to `C[C@@H](CC(=O)O)[C@H](N)C(=O)O`, the EC50 ratio in assay [1] stood at 13; in assay [2], 80.
On to `C=C(CC(N)C(=O)O)C(=O)O` (racemic), for which the EC50 ratio in assay [1] was 1.1; in assay [2] it was 0.4.
Taken in the same sequence, the figures for `NC1(C(=O)O)CC2CC1C2C(=O)O` (stereo in doubt; 13) were 25 and 186.
Turning to `N[C@@]1(C(=O)O)CC[C@H]2[C@H](C(=O)O)[C@H]21`, the EC50 ratio in assay [2] worked out at 0.004. Moreover, inhibition in assay [4] was half-maximal at 458 µM (IC50).
For the compound `NC1(C(=O)O)CC2CC1C2C(=O)O` (stereo in doubt; 12), the figures for the EC50 ratio in assay [1] and in assay [2] were 0.32 and 1.1, respectively.
As for `C=C(C[C@@H](N)C(=O)O)C(=O)O`, the EC50 ratio in assay [1] stood at 14.
For the compound `N[C@H](C(=O)O)[C@H]1C[C@@H]1C(=O)O`, the EC50 ratio in assay [1] amounted to 5; in assay [2], 0.04.
With `CC(N)(CCC(=O)O)C(=O)O` (racemic), the EC50 ratio in assay [2] was over 80.
On to `N[C@@H](CCC(=O)O)C(=O)O`, for which the EC50 ratio in assay [1] and in assay [2] was 1 each time.
With `N[C@@]1(C(=O)O)CC[C@@H](C(=O)O)C1`, the EC50 ratio in assay [1] was 0.75; in assay [2], 1.6.
For `N[C@@H](Cn1oc(=O)[nH]c1=O)C(=O)O`, the EC50 ratio in assay [1] was 0.02; in assay [2], over 90.
Taken in the same sequence, the figures for `C[C@H](C[C@H](N)C(=O)O)C(=O)O` were 4.6 and 23.
Turning to `NC1(C(=O)O)CC2CCC1C2C(=O)O` (stereo in doubt; 8) [listing 2 of 2 here], in assay [4], it took 300 µM to reach half-maximal inhibition (IC50).
Turning to `C[C@@](N)(CCC(=O)O)C(=O)O`, the EC50 ratio in assay [1] was over 80.
As to `N[C@H](C(=O)O)c1cc(O)cc(O)c1`, the EC50 ratio in assay [1] was found to be 0.53.
Consider `NC1(C(=O)O)CC2CCC1C2C(=O)O` (stereo in doubt; 10), for which the EC50 ratio in assay [1] and in assay [2] was over 80 throughout.
With `C[C@](N)(CCC(=O)O)C(=O)O`, the EC50 ratio in assay [1] was over 80.
Take `N[C@H](C(=O)O)C12CC(C(=O)O)(C1)C2`: the EC50 ratio in assay [2] was over 60. Moreover, the results for the IC50 in assay [3] and in assay [4] were over 300 µM and 25 µM, respectively.
For the compound `N[C@]1(C(=O)O)C[C@H](C(=O)O)[C@H](C(=O)O)C1`, the IC50 in assay [3] came to 88 µM; in assay [4], 115 µM. Besides, in assay [5], the EC50 ratio entry was “inactive”.
For the compound `N[C@H](C(=O)O)c1cccc(O)c1`, the EC50 ratio in assay [1] is 7.8; in assay [2] it was over 80.
Regarding `O=C(O)[C@H]1C[C@H](C(=O)O)N1`, the figures for the EC50 ratio in assay [1] and in assay [2] were 15 and over 80, respectively.
Consider `N[C@@H](CC(C(=O)O)C(=O)O)C(=O)O`, for which the IC50 was 102 µM in assay [3] and “Not Active” in assay [6]. In assay [5], the EC50 ratio entry is “inactive”.
On to `C=C(C[C@H](N)C(=O)O)C(=O)O`, for which, in assay [1], the EC50 ratio is 0.7.
As for `NC1(C(=O)O)CC2CC1C2C(=O)O` (stereo in doubt; 14), the EC50 ratio in assay [1] came to 47; in assay [2] it was 131.
For `N[C@H](C(=O)O)c1ccc(C(=O)O)c(O)c1`, the EC50 ratio in assay [2] stood at 4. This compound also had an IC50 in assay [8] of 40 µM.
As to `N[C@H](C(=O)O)C1[C@@H](C(=O)O)[C@@H]1C(=O)O` (stereo partly specified), in assay [2], the EC50 ratio came to 0.03. This compound gave an IC50 in assay [4] of 389 µM.
On to `N[C@H](C(=O)O)c1cc(O)no1`, for which the EC50 ratio in assay [1] was 0.91; in assay [2], 25.
Taken in the same sequence, the figures for `N[C@@]1(C(=O)O)CN[C@@H](C(=O)O)C1` were over 80 and 0.4.
In the same order, the values of `N[C@@]1(C(=O)O)CC[C@H](C(=O)O)C1` are over 25 and 1.2.
